Measured values as given in ChEMBL document CHEMBL4330094, “Potent Metabolic Sialylation Inhibitors Based on C-5-Modified Fluorinated Sialic Acids” (J Med Chem, 2019).
Activity calls are given as the source filed them. The rule behind the calls is not given here.

Tests used:
[1] = Inhibition of sialyltransferase in mouse 9464D cells assessed as decrease in lectin binding after 3 days by biotinylated MAL2 lectin and streptavidin-PE based flow cytometry; format: cell-based
In short: (§1)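 Each cell line was incubated 3 days with increasing compound concentrations or equivalent DMSO. Cells were stained with biotinylated MALII (5 µg/ml) in carbo-free blocking buffer with 1 mM CaCl/MgCl for 45-60 min at 4 °C, washed in PBS/1% BSA/0.02% azide, then stained with streptavidin-PE for 20 min at 4 °C. For flow cytometry, MFI was normalized to control as % lectin binding.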

[2] = Inhibition of sialyltransferase in HEK293 cells assessed as decrease in lectin binding after 3 days by biotinylated MAL2 lectin and streptavidin-PE based flow cytometry; format: cell-based, Homo sapiens; in short: as §1
[3] = test system: B16-F10; assay: Effect on total cell surface glycosylation in mouse B16F10 cells assessed as inhibition of biotinylated PSA-lectin binding at 102.4 uM after 3 days by flow cytometry; format: cell-based; details: b16-f10, 72 h
In short: (§2)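 B16-F10 cells were exposed 3 days to 102.4 µM compound or DMSO. Staining used biotinylated lectins (AAL 5, PNA 5, GSL-I 1, LCA 1, PHA-L 1, PSA 1, SJA 1, WGA 1 µg/ml) in carbo-free blocking buffer with 1 mM CaCl and 1 mM MgCl for 45-60 min at 4 °C, then streptavidin-PE for 20 min at 4 °C. Flow cytometry read-out was MFI, mean ± SEM from two independent experiments.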

[4] = test system: B16-F10; assay: Relative inhibitory potency, ratio of SiaFAc to compound EC50 for inhibition of sialyltransferase in mouse B16-F10 cells; format: cell-based
[5] = Inhibition of sialyltransferase in human HeLa cells assessed as decrease in lectin binding after 3 days by biotinylated MAL2 lectin and streptavidin-PE based flow cytometry; format: cell-based; in short: as §1
[6] = test system: B16-F10; assay: Effect on total cell surface glycosylation in mouse B16F10 cells assessed as inhibition of biotinylated PHA-L lectin binding at 102.4 uM after 3 days by flow cytometry; format: cell-based; details: b16-f10, 72 h; in short: as §2
[7] = test system: B16-F10; assay: Effect on total cell surface glycosylation in mouse B16F10 cells assessed as inhibition of biotinylated SJA-lectin binding at 102.4 uM after 3 days by flow cytometry; format: cell-based; details: b16-f10, 72 h; in short: as §2
[8] = test system: B16-F10; assay: Effect on total cell surface glycosylation in mouse B16F10 cells assessed as inhibition of biotinylated LCA-lectin binding at 102.4 uM after 3 days by flow cytometry; format: cell-based; details: b16-f10, 72 h; in short: as §2
[9] = Inhibition of sialyltransferase in mouse B16F10 cells assessed as decrease in lectin binding after 3 days by biotinylated MAL2 lectin and streptavidin-PE based flow cytometry; format: cell-based; in short: as §1
[10] = test system: B16-F10; assay: Inhibition of sialyltransferase in mouse B16-F10 cells assessed as recovery time for sialylation at 51.2 uM pretreated for 3 days followed by washing and re-seeding and measured after 6 days by biotinylated MAL2 lectin-based flow cytometry; format: cell-based
In short: (§3)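 B16-F10 cells were pretreated 3 days with 25.6 or 51.2 µM compound or DMSO, washed, reseeded, and sampled daily for 6 days. They were stained with biotinylated MALII (5 µg/ml, 45-60 min, 4 °C) plus streptavidin-PE. Flow cytometry MFI was normalized to control as % lectin binding.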

[11] = test system: B16-F10; assay: Effect on total cell surface glycosylation in mouse B16F10 cells assessed as inhibition of biotinylated WGA-lectin binding at 102.4 uM after 3 days by flow cytometry; format: cell-based; details: b16-f10, 72 h; in short: as §2
[12] = Inhibition of sialyltransferase in human THP1 cells assessed as decrease in lectin binding after 3 days by biotinylated MAL2 lectin and streptavidin-PE based flow cytometry; format: cell-based; in short: as §1
[13] = test system: B16-F10; assay: Effect on total cell surface glycosylation in mouse B16F10 cells assessed as inhibition of biotinylated GSL1-lectin binding at 102.4 uM after 3 days by flow cytometry; format: cell-based; details: b16-f10, 72 h; in short: as §2
[14] = test system: B16-F10; assay: Cytotoxicity against mouse B16F10 cells assessed as reduction in metabolic activity at 204.8 uM after 3 days by MTT assay; format: ADME, cell-based; details: b16-f10, 72 h
[15] = test system: B16-F10; assay: Effect on total cell surface glycosylation in mouse B16F10 cells assessed as inhibition of biotinylated PNA lectin binding at 102.4 uM after 3 days by flow cytometry; format: cell-based; details: b16-f10, 72 h; in short: as §2
[16] = test system: B16-F10; assay: Effect on total cell surface glycosylation in mouse B16F10 cells assessed as inhibition of biotinylated AAL-lectin binding at 102.4 uM after 3 days by flow cytometry; format: cell-based; details: b16-f10, 72 h; in short: as §2
[17] = test system: B16-F10; assay: Cytotoxicity against mouse B16F10 cells assessed as reduction in metabolic activity at <51.2 uM after 3 days by MTT assay; format: ADME, cell-based; details: b16-f10, 72 h
[18] = test system: B16-F10; assay: Inhibition of sialyltransferase in mouse B16-F10 cells assessed as recovery time for sialylation at 25.6 uM pretreated for 3 days followed by washing and re-seeding and measured after 6 days by biotinylated MAL2 lectin-based flow cytometry; format: cell-based; in short: as §3
[19] = Inhibition of sialyltransferase in mouse EL4 cells assessed as decrease in lectin binding after 3 days by biotinylated MAL2 lectin and streptavidin-PE based flow cytometry; format: cell-based; in short: as §1

Row | EC50 [1] | EC50 [2] | EC50 [5] | EC50 [9] | EC50 [12] | EC50 [19] | SMILES | Activity [3] | Ratio EC50 [4] | Activity [6] | Activity [7] | Activity [8] | TIME [10] | Activity [11] | Activity [13] | Activity [14] | Activity [15] | Activity [16] | Activity [17] | sialylation recovery time [18]
1 | – | – | – | 25.5 µM | – | ≥ 50 µM | COCCOC(=O)N[C@H]1[C@H]([C@H](OC(C)=O)[C@@H](COC(C)=O)OC(C)=O)OC(OC(C)=O)(C(=O)OC)[C@H](F)[C@@H]1OC(C)=O (some centres not stated) | – | 1 | – | – | – | – | – | – | – | – | – | – | –
2 | – | – | – | 3.83 µM | – | – | COC(=O)C1(OC(C)=O)O[C@@H]([C@H](OC(C)=O)[C@@H](COC(C)=O)OC(C)=O)[C@H](NC(=O)OCC(Cl)(Cl)Cl)[C@@H](OC(C)=O)[C@H]1F (some centres not stated) | – | 7 | – | – | – | – | – | – | – | – | – | – | –
3 | – | – | – | 7.45 µM | – | – | CCCCOC(=O)N[C@H]1[C@H]([C@H](OC(C)=O)[C@@H](COC(C)=O)OC(C)=O)OC(OC(C)=O)(C(=O)OC)[C@H](F)[C@@H]1OC(C)=O (some centres not stated) | – | 4 | – | – | – | – | – | – | – | – | – | – | –
4 | 6.91 µM | 1.83 µM | 1.77 µM | 1.39 µM | 0.41 µM | 39.9 µM | C=CCOC(=O)N[C@H]1[C@H]([C@H](OC(C)=O)[C@@H](COC(C)=O)OC(C)=O)OC(OC(C)=O)(C(=O)OC)[C@H](F)[C@@H]1OC(C)=O (some centres not stated) | Non-Toxic | 19 | Non-Toxic | Non-Toxic | Non-Toxic | 120 to 144 h | Non-Toxic | Non-Toxic | Non-Toxic | Non-Toxic | Non-Toxic | Non-Toxic | Active
5 | – | – | – | 18 µM | – | – | COC(=O)C1(OC(C)=O)O[C@@H]([C@H](OC(C)=O)[C@@H](COC(C)=O)OC(C)=O)[C@H](NC(=O)CCl)[C@@H](OC(C)=O)[C@H]1F (some centres not stated) | – | 1 | – | – | – | 48 to 72 h | – | – | – | – | – | – | –
6 | 24.4 µM | 11.4 µM | 5.15 µM | 3.33 µM | 0.5 µM | 51.8 µM | COC(=O)C1(OC(C)=O)O[C@@H]([C@H](OC(C)=O)[C@@H](COC(C)=O)OC(C)=O)[C@H](NC(=O)OCC(C)C)[C@@H](OC(C)=O)[C@H]1F (some centres not stated) | Non-Toxic | 8 | Non-Toxic | Non-Toxic | Non-Toxic | 120 to 144 h | Non-Toxic | Non-Toxic | Non-Toxic | Non-Toxic | Non-Toxic | Non-Toxic | Active
7 | 18.3 µM | 3.31 µM | 6.33 µM | 4.89 µM | 1.98 µM | 59.2 µM | COC(=O)N[C@H]1[C@H]([C@H](OC(C)=O)[C@@H](COC(C)=O)OC(C)=O)OC(OC(C)=O)(C(=O)OC)[C@H](F)[C@@H]1OC(C)=O (some centres not stated) | Non-Toxic | 5 | Non-Toxic | Non-Toxic | Non-Toxic | 120 to 144 h | Non-Toxic | Non-Toxic | Non-Toxic | Non-Toxic | Non-Toxic | Non-Toxic | Active
8 | – | – | – | 1.25 µM | – | – | COC(=O)C1(OC(C)=O)O[C@@H]([C@H](OC(C)=O)[C@@H](COC(C)=O)OC(C)=O)[C@H](NC(=O)OCCF)[C@@H](OC(C)=O)[C@H]1F (some centres not stated) | – | 21 | – | – | – | – | – | – | – | – | – | – | –

The remaining lines, values behind:

Row | SMILES | EC50 [1] | EC50 [2] | EC50 [5] | EC50 [9] | EC50 [12] | EC50 [19] | Activity [3] | Ratio EC50 [4] | Activity [6] | Activity [7] | Activity [8] | TIME [10] | Activity [11] | Activity [13] | Activity [14] | Activity [15] | Activity [16] | Activity [17] | sialylation recovery time [18]
9 | COC(=O)C1(OC(C)=O)O[C@@H]([C@H](OC(C)=O)[C@@H](COC(C)=O)OC(C)=O)[C@H](NC(=O)CN=[N+]=[N-])[C@@H](OC(C)=O)[C@H]1F (some centres not stated) | > 102 µM | 45.6 µM | 80.6 µM | 19.9 µM | 10.9 µM | > 102 µM | Non-Toxic | 1 | Non-Toxic | Non-Toxic | Non-Toxic | 48 to 72 h | Non-Toxic | Non-Toxic | Non-Toxic | Non-Toxic | Non-Toxic | Non-Toxic | Active
10 | COC(=O)C1(OC(C)=O)O[C@@H]([C@H](OC(C)=O)[C@@H](COC(C)=O)OC(C)=O)[C@H](NC(=O)OC(C)(C)C)[C@@H](OC(C)=O)[C@H]1F (some centres not stated) | 36.5 µM | 10.4 µM | 12.8 µM | 3.48 µM | 1.28 µM | 54.6 µM | Non-Toxic | 8 | Non-Toxic | Non-Toxic | Non-Toxic | 120 to 144 h | Non-Toxic | Non-Toxic | Non-Toxic | Non-Toxic | Non-Toxic | Non-Toxic | Active
11 | COC(=O)C1(OC(C)=O)O[C@@H]([C@H](OC(C)=O)[C@@H](COC(C)=O)OC(C)=O)[C@H](NC(=O)COC(C)=O)[C@@H](OC(C)=O)[C@H]1F (some centres not stated) | > 102 µM | 53.6 µM | 16.6 µM | 4.98 µM | 4.24 µM | > 102 µM | Non-Toxic | 5 | Non-Toxic | Non-Toxic | Non-Toxic | 48 to 72 h | Non-Toxic | Non-Toxic | Non-Toxic | Non-Toxic | Non-Toxic | Non-Toxic | Active
12 | COC(=O)C1(OC(C)=O)O[C@@H]([C@H](OC(C)=O)[C@@H](COC(C)=O)OC(C)=O)[C@H](NC(=O)C(F)(F)F)[C@@H](OC(C)=O)[C@H]1F (some centres not stated) | 46.5 µM | 42.8 µM | 25.5 µM | 14.3 µM | 3.3 µM | > 102 µM | Non-Toxic | 2 | Non-Toxic | Non-Toxic | Non-Toxic | 48 to 72 h | Non-Toxic | Non-Toxic | Non-Toxic | Non-Toxic | Non-Toxic | Non-Toxic | Active
13 | COC(=O)C1(OC(C)=O)O[C@@H]([C@H](OC(C)=O)[C@@H](COC(C)=O)OC(C)=O)[C@H](NC(=O)OCc2ccccc2)[C@@H](OC(C)=O)[C@H]1F (some centres not stated) | – | – | – | 14.5 µM | – | – | – | 2 | – | – | – | – | – | – | – | – | – | – | –
